“Also recorded” adds a separate entry of the source. Blank lines part the entries; values can stand above or below the compound they belong to.
What was measured:
[1] = test system: HT1080 cells (IDH1 R132C); experiment: Histone lysine methylation levels, Western blot; format: cell-based, human; conditions: treated 4 days
In short: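 After 4 days of test-compound exposure, histones were extracted from treated and control HT1080 cells. Extracts were analysed by Western blot using antibodies to total human histone H3 and to specific methylated lysine marks.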

IDH1(R132H) [2] = target: T1, IDH1(R132H) (Homo sapiens, UniProt O75874, R132H); experiment: Isothermal titration calorimetry; format: binding
[3] = test system: HT1080 cells (IDH1 R132C); experiment: D2HG production inhibition in HT1080 cells; format: cell-based, human; conditions: treated 2 days (48h)
In short: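 HT1080 cells (10^5/well) grown in DMEM with 10% dialyzed FBS and exposed to increasing test-compound concentrations for 48h. Culture medium was collected, diluted with MeOH and centrifuged (20,000 rpm, 3 min). D2HG in the supernatant was quantified by HPLC-MS.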

[4] = test system: BT142 glioma cells with IDH1 R132H mutation; experiment: Proliferation of glioma stem-like cells; format: cell-based; conditions: 14 days
[5] = test system: BXD-3752 glioma cells without an IDH1 mutation; experiment: Proliferation of glioma stem-like cells; format: cell-based; conditions: BXD-3752, no IDH1 mutation, 14 days
IDH1(R132H) [6] = target: T1, IDH1(R132H); experiment: Steady-state enzyme kinetic study; format: biochemical
IDH1(R132H) [7] = target: T1, IDH1(R132H); experiment: IDH1; format: biochemical; conditions: for Fold less active than compound 4: IDH1(R132H) Ki compared with compound 4
In short: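 E. coli-expressed, column-purified IDH1(R132H) (100 nM) in 50 mM HEPES pH 7.5 with 4 mM MgCl2, 100 µM NADPH and graded inhibitor. After 5 min preincubation, 1 mM α-KG was added to start the reaction. NADPH consumption was read at 340 nm every 30 s. IC50s came from dose-response fits. Ki was derived by Cheng-Prusoff (Km 0.965 mM), or by Morrison tight-binding fitting when IC50 <1 µM. Values are means of ≥3 independent runs.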

[8] = test system: IDH1 mutated cancer cells; conditions: cited from earlier work
[9] = IDH1(R132H) 100 μM without NADPH, 298K
[10] = IDH1(R132H) 100 μM without NADPH, 298K, pH 7.4

T1 sequence (O75874 whole entry R132H): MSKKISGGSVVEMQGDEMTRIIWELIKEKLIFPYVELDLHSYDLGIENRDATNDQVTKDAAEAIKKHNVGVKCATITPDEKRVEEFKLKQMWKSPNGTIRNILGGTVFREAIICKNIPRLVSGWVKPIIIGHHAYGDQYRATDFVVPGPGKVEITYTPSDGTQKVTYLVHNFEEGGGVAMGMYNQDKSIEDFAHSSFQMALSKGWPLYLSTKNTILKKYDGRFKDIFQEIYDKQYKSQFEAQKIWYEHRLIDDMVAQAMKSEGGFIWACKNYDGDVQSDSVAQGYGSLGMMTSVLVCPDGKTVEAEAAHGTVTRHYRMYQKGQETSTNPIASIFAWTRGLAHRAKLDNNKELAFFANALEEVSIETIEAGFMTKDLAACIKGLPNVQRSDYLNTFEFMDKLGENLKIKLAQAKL

calculated ΔS of binding (IDH1(R132H) [2]; [9]): 95.0 J K^−1 mol^−1
ΔG of binding (IDH1(R132H) [2]; [9]): -7.12 kcal/mol
Ka (affinity constant) (IDH1(R132H) [2]; [10]): 168000 M⁻¹
ΔH of binding (IDH1(R132H) [2]; [10]): -0.359 kcal/mol
ΔH of binding (IDH1(R132H) [2]; IDH1(R132H) 133 μM in the presence of NADPH (300 μM)): -0.598 kcal/mol
Mode of action against the cofactor NADPH (IDH1(R132H) [6]; variable NADPH, Michaelis-Menten plot): noncompetitive
Mode of action against the substrate α-KG (IDH1(R132H) [6]; variable α-KG, Lineweaver-Burk plot): competitive
SMILES: O=C1NC(=S)N/C1=C/c1ccc(=O)[nH]c1 [Compound 18]
Effect on histone lysine methylation levels (H3K4me3, H3K4me2, H3K27me2, H4K20me2) [1]: significantly reduced methylation levels; also recorded: significantly reduce the methylation levels
Effect on production of D2HG [3]: significantly reduced the production of D2HG; also recorded: significantly reduced amount of D2HG
Effect on proliferation / neurosphere formation of glioma stem-like cells [4]: inhibited neurosphere formation; also recorded: significantly inhibit proliferation
Effect on proliferation / neurosphere formation of glioma stem-like cells [5]: did not affect neurosphere formation; also recorded: did not have activity

Inhibitory activity against IDH1(R132H) in words (IDH1(R132H) [7]): inactive
SMILES: COc1ccc(CN2C(=O)/C(=C\c3ccc(OC)c(OC)c3)NC2=S)cc1 [Compound 7]

Inhibitory activity against IDH1(R132H) in words (IDH1(R132H) [7]): Loss of activity
SMILES: O=C1NC(=S)N/C1=C/c1ccnc(Br)c1 [Compound 32]

SMILES: CN1C(=O)/C(=C\c2ccc(=O)[nH]c2)NC1=S [Compound 16]
Effect on production of D2HG [3]: significantly reduced the production of D2HG; also recorded: significantly reduced amount of D2HG
Effect on proliferation / neurosphere formation of glioma stem-like cells [4]: inhibited neurosphere formation; also recorded: significantly inhibit proliferation
Effect on proliferation / neurosphere formation of glioma stem-like cells [5]: did not affect neurosphere formation; also recorded: did not have activity

Inhibitory activity against IDH1(R132H) in words (IDH1(R132H) [7]): inactive
SMILES: NC1=N/C(=C/c2ccc(=O)[nH]c2)C(=O)N1 [Compound 39]

Fold activity reduction compared to compound 16 (IDH1(R132H) [7]; IDH1(R132H) Ki compared with compound 16): 22 fold
SMILES: CN1C(=O)/C(=C\c2ccc(=O)[nH]c2)N(C)C1=S [Compound 41]

Inhibitory activity against IDH1(R132H) in words (IDH1(R132H) [7]): completely lose the inhibitory activity
SMILES: CSC1=N/C(=C/c2ccc(=O)[nH]c2)C(=O)N1 [Compound 40]

Inhibitory activity against IDH1(R132H) in words (IDH1(R132H) [7]): none of these compounds are active
SMILES: COc1ccc(/C=C2/NC(=S)N(CC(=O)O)C2=O)cn1 [Compound 19]

Inhibitory activity against IDH1(R132H) in words (IDH1(R132H) [7]): inactive
SMILES: COc1ccc(/C=C2/NC(=S)N(Cc3ccccc3)C2=O)cn1 [Compound 11]

SMILES: Cc1ccccc1C(C(=O)NC1CCCCC1)N(C(=O)Cn1ccnc1C)c1cccc(F)c1 (stereo not shown) [Compound 1, reference compound]
Effect on proliferation of IDH1 mutated cancer cells [8]: can also inhibit proliferation
Effect on proliferation / neurosphere formation of glioma stem-like cells [4]: inhibited neurosphere formation; also recorded: can inhibit growth
Effect on proliferation / neurosphere formation of glioma stem-like cells [5]: did not affect neurosphere formation

Inhibitory activity against IDH1(R132H) in words (IDH1(R132H) [7]): inactive
SMILES: COc1ccc(/C=C2/NC(=S)N(c3ccccc3)C2=O)cc1OC [Compound 6]

Inhibitory activity against IDH1(R132H) in words (IDH1(R132H) [7]): inactive
SMILES: O=C1/C(=C\c2cccnc2)NC(=S)N1Cc1ccccc1 [Compound 10]

Inhibitory activity against IDH1(R132H) in words (IDH1(R132H) [7]): Complete loss of activity
SMILES: O=C1NC(=O)/C(=C\c2ccc(=O)[nH]c2)N1 [Compound 38]

Inhibitory activity against IDH1(R132H) in words (IDH1(R132H) [7]): Complete loss of activity
SMILES: COc1ccc(/C=C2/NC(=O)NC2=O)cn1 [Compound 37]

SMILES: O=C(O)CN1C(=O)/C(=C\c2ccc(=O)[nH]c2)NC1=S [Compound 20]
Effect on histone lysine methylation levels (H3K4me3, H3K4me2, H3K27me2, H4K20me2) [1]: did not significantly affect histone methylation levels; also recorded: did not significantly reduce
Inhibitory activity against IDH1(R132H) in words (IDH1(R132H) [7]): none of these compounds are active
Effect on production of D2HG [3]: did not significantly reduce D2HG

Fold less active than compound 4 (IDH1(R132H) [7]): ~ 3 fold
SMILES: O=C1/C(=C\c2ccc(O)c(O)c2)NC(=S)N1c1ccccc1 [Compound 8]

Ki (IDH1(R132H) [7]): 4.7 µM
SMILES: O=C1C(=Cc2ccc(O)c(O)c2)NC(=S)N1Cc1ccccc1 [Compound 4, 3-benzyl-5-(3,4-dihydroxybenzylidene)-2-thiohydantoin]

Fold less active than compound 4 (IDH1(R132H) [7]): ~ 3 fold
SMILES: O=C1/C(=C\c2ccc(O)c(O)c2)NC(=S)N1Cc1ccc(O)cc1 [Compound 9]
